Assay outcomes from PubChem BioAssay.
UPR XBP1 act – adaptive UPR (XBP1) activation. AID 463104. CHO-XBP1 luciferase reporter, IRE1-XBP1 UPR activation, luminescence; percent of tunicamycin response, DMSO as zero. hit rate 0.33% among 330,000. activation, % at 20 µM;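 active = versus positive control, 20 µM dose yields 30% or more activation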;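 also: 100% = tunicamycin at 10 µg/mL and 0% = DMSO only wells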
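Test system: CHO-XBP1 luciferase reporter cells | Buffer or medium: Serum-containing F12 medium, 10% FBS | Schedule: 6 h compound exposure at 37 °C, 5% CO2 | Detection: Steady-Glo luciferase glow luminescence, 10 min after reagent addition | Read-out basis: Activation, % of tunicamycin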
UBC13 inh – blocks human UBC13 polyubiquitin chain formation | hit rate 0.47% among 330,000 | inhibition, % at 20 µM | P61088 | TR-FRET; in the data active = inhibition above about 45%, passing the limit was not always enough; inconclusive = no clear call, values can overlap the other calls
CHOP UPR activ – activators of apoptotic arm of unfolded protein response (CHOP); CHO-CHOP luciferase reporter, UPR activation, luminescence; percent of tunicamycin response over DMSO baseline; activation, % at 10 µM; hit rate 0.34% among 330,000;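 active = at 10 µM dose, activation of 40% or more, normalized to positive control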;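 also: 100% = tunicamycin at 10 µg/mL and 0% = DMSO alone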
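System: CHO CHOP reporter cells. Amount: 500 cells per well. Buffer or medium: F12 medium, 10% FBS. Compound dosing: one dose, 10 µM in 0.5% DMSO. Incubation: 6 h compound exposure at 37 °C after overnight seeding. Technique: Steady-Glo luciferase luminescence. Benchmarks: tunicamycin and DMSO controls.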
Apaf1 inhib – blocks human Apaf-1 apoptosome activity; O14727; reconstituted apoptosome caspase-3 activity, DEVD-Rh110 fluorescence; inhibition, % at 20 µM; hit rate 0.71% among 330,000; AID 489030; active = inhibition of at least 40% at 20 µM;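 also: plate controls were DMSO wells for no effect and DEVD-CHO caspase inhibitor wells for full effect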
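Medium: Hepes buffer, pH 7.5 / System: biochemical Apaf-1 apoptosome reconstitution / Measured by: Rh110 fluorescence, excitation 480 nm, emission 540 nm / Times: compound with Apaf-1, dATP, procaspase-3 30 min, then 50 min reaction, room temperature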
Mdm2 MdmX PPI – disrupts the human Mdm2-MdmX interaction; O15151+Q00987; SaOS-2 split-luciferase Mdm2/MdmX complementation, luminescence; inhibition, % at 8 µM; hit rate 3% among 330,000; AID 485346;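 active = inhibition of at least 50% at 8 µM in the primary screen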
Target sequence (O15151 whole entry, looked up): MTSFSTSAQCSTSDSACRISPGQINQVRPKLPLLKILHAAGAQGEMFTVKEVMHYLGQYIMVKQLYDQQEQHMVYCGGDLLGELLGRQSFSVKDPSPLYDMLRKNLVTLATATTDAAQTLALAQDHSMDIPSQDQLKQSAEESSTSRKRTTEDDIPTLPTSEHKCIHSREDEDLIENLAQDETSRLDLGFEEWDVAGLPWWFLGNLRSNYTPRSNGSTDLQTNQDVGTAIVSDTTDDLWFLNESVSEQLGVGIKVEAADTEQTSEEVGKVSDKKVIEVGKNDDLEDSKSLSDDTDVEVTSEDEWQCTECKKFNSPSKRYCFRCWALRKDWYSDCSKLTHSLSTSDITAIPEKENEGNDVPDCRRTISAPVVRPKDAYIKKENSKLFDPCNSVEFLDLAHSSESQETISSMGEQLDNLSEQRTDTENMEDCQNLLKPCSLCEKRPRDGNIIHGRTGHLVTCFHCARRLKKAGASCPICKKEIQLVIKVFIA
Target sequence (Q00987 whole entry, looked up): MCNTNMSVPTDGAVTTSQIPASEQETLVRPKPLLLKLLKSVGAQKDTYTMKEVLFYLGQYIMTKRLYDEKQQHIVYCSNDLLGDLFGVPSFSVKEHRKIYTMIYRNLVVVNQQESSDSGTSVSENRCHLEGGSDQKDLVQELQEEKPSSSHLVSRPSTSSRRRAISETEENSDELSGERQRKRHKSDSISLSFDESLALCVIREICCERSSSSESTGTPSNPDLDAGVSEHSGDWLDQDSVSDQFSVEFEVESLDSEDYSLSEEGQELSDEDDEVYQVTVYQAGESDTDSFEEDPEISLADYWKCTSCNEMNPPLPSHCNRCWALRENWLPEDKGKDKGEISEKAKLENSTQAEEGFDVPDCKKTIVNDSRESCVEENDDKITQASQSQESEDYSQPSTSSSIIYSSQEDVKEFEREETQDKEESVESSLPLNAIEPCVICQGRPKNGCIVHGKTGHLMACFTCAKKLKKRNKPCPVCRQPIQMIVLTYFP
Casp3 counter – caspase-3 inhibition (UBC13 counter-screen); shares compounds with UBC13 inh; Recombinant caspase-3, Caspase-Glo 3/7 luminescence, 60 min; inhibition, % at 20 µM; hit rate 4% among 1,400; AID 488856;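 active = mean inhibition across replicates above about 26%, limit read from the data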;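 also: plate controls were DMSO with caspase-3 for no effect and DMSO wells lacking enzyme for full effect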
UBC13 conf – confirmation of human UBC13 polyubiquitin inhibitors; shares compounds with UBC13 inh; UBC13 polyubiquitination, TR-FRET, biochemical; inhibition, % at 10 µM; hit rate 68% among 1,400; in the data active = inhibition above about 45%; inconclusive = no clear call, values can overlap the other calls
Numbers without * were called inactive; ? = inconclusive; . = not tested or not shown. This is a sample that favours compounds with a hit; in the whole collection about 4.1% have one here.

SMILES	UPR XBP1 act	UBC13 inh	CHOP UPR activ	Apaf1 inhib	Mdm2 MdmX PPI	Casp3 counter	UBC13 conf
Cc1cc2oc(=O)c(CC(=O)NCCCO)c(C)c2c2occ(C(C)(C)C)c12	4.8	22.3	1.7	13.7	23.1	.	.
Cc1ncc(CO)c(/C=N/NC(=S)Nc2ccc(Cl)c(Cl)c2)c1O	-1.1	50.7*	-4.1	-15.6	31.6	-1.5	28.4
C#CCOCCOCCOCCNc1nc(N2CCN(C(=O)[C@H]([C@@H](C)CC)n3cc([C@@H](N)Cc4ccc(O)cc4)nn3)CC2)nc(N2CCN(C(=O)[C@H](CCCCN)n3cc([C@@H](N)C(C)CC)nn3)CC2)n1 (stereo partly specified)	0.5	66.8*	0.5	22.2	8.2	-4.4	50.5*
Oc1ccc(N2CCN(C(c3ccccn3)c3nnnn3C3CCCC3)CC2)cc1 (stereo unspecified)	-2.8	4.2	-1.1	-24.4	3.3	.	.
CCOc1ccc(C(C)=O)cc1CN1C(=O)C(=O)N(CC)C1=O	-2.0	0.7	0.8	-5.5	-9.2	.	.
NCCNc1ccc(C(=O)N2c3ccccc3Sc3ccccc32)cc1[N+](=O)[O-]	-1.8	64.9*	1.3	29.2	37.9	-2.2	111.0*
C#CCOCCOCCOCCNc1nc(N2CCN(C(=O)C([C@@H](C)CC)n3cc(C(N)COC(=O)C(F)(F)F)nn3)CC2)nc(N2CCN(C(=O)[C@H](Cc3cc4ccccc4[nH]3)n3cc(C(N)CO)nn3)CC2)n1 (stereo partly specified)	-3.0	69.0*	0.3	49.2*	19.3	3.2	28.8
COc1ccc(Cn2c(N)c(S(=O)(=O)c3cccs3)c3nc4ccccc4nc32)cc1	4.8	7.5	4.8	-7.6	35.9	.	.
O=C(Nc1cccnc1)Nc1ccccc1Cl	4.3	5.6	2.5	-1.2	2.0	.	.
COc1ccc(-c2noc(CCC(=O)NCC3CCN(Cc4cccc(C)c4)CC3)n2)cc1	-2.5	53.6*	-1.3	5.7	12.7	3.0	49.0*
C#CCOCCOCCOCCNc1nc(N2CCN(C(=O)[C@H]([C@@H](C)CC)n3cc([C@@H](N)CC(C)C)nn3)CC2)nc(N2CCN(C(=O)[C@H]([C@@H](C)CC)n3cc([C@@H](N)CC(C)C)nn3)CC2)n1	-0.7	66.1*	-1.8	9.6	13.7	-0.9	55.8*
Cc1ccccc1NC(=O)C1CC(=O)N(c2ccc3c4c(cccc24)CC3)C1 (stereo unspecified)	-2.5	5.6	0.8	-2.1	19.2	.	.
C#CCOCCOCCOCCNc1nc(N2CCN(C(=O)[C@H]([C@@H](C)CC)n3cc([C@@H](N)Cc4ccc(O)cc4)nn3)CC2)nc(N2CCN(C(=O)[C@H]([C@@H](C)CC)n3cc([C@@H](N)Cc4ccc(O)cc4)nn3)CC2)n1	-0.7	54.1*	0.8	29.9	9.4	-3.1	40.3
O=C(Nc1ccncc1)C1CCN(S(=O)(=O)c2cccc(C(F)(F)F)c2)CC1	-0.3	54.2*	-0.2	38.8	26.5	0.7	32.1
CC1=C(Nc2ccc(C(=O)O)cc2)C(=O)c2ccccc2C1=O	-3.7	-64.8	2.1	17.7	14.5	.	.
Cc1cc(C)cc(N(C(=O)c2snc(C(N)=O)c2N)C(C(=O)NCC2CCCO2)c2cccs2)c1 (stereo unspecified)	-3.1	65.6*	0.6	19.8	-32.0	2.4	70.7*
CCCCN1C(=N)N([C@@H](CN2CCC[C@H]2CN2C(N)=NC[C@@H]2Cc2ccccc2)C(C)C)C[C@H]1Cc1ccccc1	2.5	46.8*	0.2	38.4	2.3	0.5	38.9
CC(C)=CCN1CCN(CCC2=C(C)CCCC2(C)C)CC1CCO (stereo unspecified)	1.9	10.2	2.4	-0.7	-5.7	.	.
CNc1nc(C23CC4CC(CC(C4)C2)C3)cs1	-1.6	8.7	-1.7	12.7	18.5	.	.
Cc1cc(Sc2nnc(/N=C/N(C)C)s2)c2ccccc2n1	-7.9	55.0*	4.2	-8.4	41.1	-2.4	65.3*
CCCCN(CC)CCCNC(=S)Nc1ccc2nc(N3CCN(CC)CC3)cc(C)c2c1	-1.3	-1.2	2.2	16.4	44.9	.	.
CCOC(=O)N1CCC(=NNC(=O)Cn2ccc(C(F)(F)F)n2)CC1	3.0	3.0	0.4	-14.2	-5.3	.	.
CCn1c(SCC(=O)Nc2oc(C)c3c(C)n[nH]c(=O)c23)nc2sc(C)c(C)c2c1=O	6.9	63.8*	4.7	30.9	40.0	-2.5	18.3
CCN(C(=O)COC(=O)c1cc(-c2ccccc2)nc2c1c(C)nn2-c1ccccc1)C1CCS(=O)(=O)C1 (stereo unspecified)	1.8	51.8*	-0.1	18.5	18.3	-2.8	?
N#C/C(=C\c1cccc([N+](=O)[O-])c1)c1nnc2n1CCCCC2	-3.1	-4.6	-1.1	-7.8	23.4	.	.
SMILES	UPR XBP1 act	UBC13 inh	CHOP UPR activ	Apaf1 inhib	Mdm2 MdmX PPI	Casp3 counter	UBC13 conf
O=C(COC(=O)CCC(=O)c1cccs1)Nc1cccc(F)c1	-2.1	15.8	0.3	-5.2	-7.1	.	.
CCOc1cccc(C(=O)NNC(=O)C2C3C=CC(C3)C2C(=O)O)c1 (stereo unspecified)	-2.9	0.1	1.2	6.9	11.3	.	.
COc1ccccc1NS(=O)(=O)c1cccc(C(=O)N/N=C/c2c(CO)cnc(C)c2O)c1	-1.4	72.3*	0.1	-3.1	23.9	0.7	19.4
O=C(NC1CCCCC1)N1CCN(C(=O)c2ccco2)CC1	-1.1	0.3	-0.2	-11.4	-32.3	.	.
COc1ccc(/C=N/Nc2cc(C)nc(N)n2)cc1	2.3	0.1	6.3	1.4	-24.9	.	.
COc1ccc(CN2C(=O)c3cccc4cccc2c34)cc1F	-6.7	64.4*	0.9	11.7	37.0	0.5	62.4*
N=C(N)c1ccc(/C=C/c2ccc(C(=N)N)cc2O)cc1	-4.9	84.2*	-1.1	-30.8	1.8	-0.1	109.7*
CCCCN1CCc2c1nc1ccc(Br)cc1c2N	-3.3	55.2*	-1.6	-14.3	35.0	1.1	?
O=C(COC(=O)c1cc(=O)[nH]c(=O)[nH]1)Nc1cccc(Cl)c1	4.8	66.3*	-0.4	2.6	-6.6	3.3	51.2*
O=C(NCCCN1CCOCC1)c1ccc2c(=O)n(Cc3cccc(Br)c3)c(=S)[nH]c2c1	2.6	48.6*	2.5	22.4	-17.1	-2.5	59.8*
O=C(NNC(=O)c1ccccc1OCc1ccccc1)c1ccccc1F	2.6	2.2	4.2	7.7	-11.1	.	.
O=C(c1cccc(S(=O)(=O)N2CCCC2)c1)N1CCCC(C(F)(F)F)C1 (stereo unspecified)	-2.1	72.7*	0.1	20.6	13.3	-3.0	108.6*
CC1CN(S(=O)(=O)c2cccc(C(=O)N(Cc3nnc(-c4ccccc4Cl)o3)C3CC3)c2)CC(C)O1 (stereo unspecified)	-2.9	50.6*	0.9	29.2	13.5	-2.1	85.6*
COc1ccccc1/C=C/C(=O)Nc1ccc(S(=O)(=O)Nc2cc(C)on2)cc1	-5.1	0.4	1.1	-7.6	34.5	.	.
Cc1ccc(C(C(=O)NCC2CCCO2)N(C(=O)c2snc(C(N)=O)c2N)c2ccc(C)c(C)c2)o1 (stereo unspecified)	-3.9	64.6*	3.0	14.9	11.3	-0.4	70.1*
